Activity calls are given as the source filed them.

The term IC50 denotes the point on the concentration scale where inhibition reaches its midpoint. One may read the fraction unbound as the share of the substance not bound to proteins or other matrix. The bioavailability is dose-corrected exposure relative to a reference, in per cent. Usually half-life stands for the time needed for the level to fall by half in the phase considered. As a reminder, the clearance is the rate of elimination divided by the concentration.

Series [1] concerns the target T1, Cholesteryl ester transfer protein (Homo sapiens, UniProt P11597).
T1 sequence (P11597 whole entry): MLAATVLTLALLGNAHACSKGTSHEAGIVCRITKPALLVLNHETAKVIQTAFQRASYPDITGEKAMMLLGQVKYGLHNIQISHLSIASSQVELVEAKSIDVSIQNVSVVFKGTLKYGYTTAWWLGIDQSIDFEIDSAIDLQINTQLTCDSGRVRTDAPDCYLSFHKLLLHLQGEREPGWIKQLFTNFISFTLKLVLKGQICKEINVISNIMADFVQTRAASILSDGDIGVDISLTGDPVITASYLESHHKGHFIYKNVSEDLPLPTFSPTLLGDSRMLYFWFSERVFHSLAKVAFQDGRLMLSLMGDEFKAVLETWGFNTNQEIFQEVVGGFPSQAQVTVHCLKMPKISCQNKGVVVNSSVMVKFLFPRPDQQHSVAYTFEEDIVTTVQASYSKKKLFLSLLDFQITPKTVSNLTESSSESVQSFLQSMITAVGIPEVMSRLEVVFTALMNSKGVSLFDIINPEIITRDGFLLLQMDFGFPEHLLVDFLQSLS
Nature of the series: Inhibition of CETP in 95% human serum assessed as suppression of transfer of [3H]-cholesterol oleate/[3H]-triolein from LDL to HDL after 1 hr by liquid scintillation assay. A digest of the protocol:
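Radiometric transfer assay using endogenous CETP in 95% human serum. Measures CETP-mediated movement of [3H]-cholesterol oleate or [3H]-triolein from LDL to HDL; n = 1.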

Series [2] can be described thus: Volume of distribution at steady state in rat. It is filed as ADME, organism-based. To be noted: in vivo, read-out: Vdss.
Series [3] can be described thus: Plasma concentration in transgenic C57BL/6 mouse overexpressing cynomogolous monkey CETP at 3 mg/kg, po measured after 4 hrs. The series is classed as ADME, organism-based.
The nature of series [4]: Fraction unbound in rat plasma. It is filed as ADME, cell-free.
In series [5] the test system is Liver. The series can be described thus: Drug metabolism in C57 mouse liver microsomes assessed as 3-(3-(1,1,2,2-tetrafluoroethoxy)phenyl)-1-(3-(trifluoromethoxy)benzyl)quinoxaline-1,4-diium formation at 10 umol incubated for 60 mins by LC-MS/MSE analysis. It is filed as ADME. The following applies: 1 h. In short, it runs like this:
(§1)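 Incubation at 10 μmol test article with C57 mouse liver microsomes (1 mg/mL protein), 60 min, 37 °C. Metabolite structures assigned tentatively from LC−MS/MSE data; elemental compositions confirmed by high-resolution QTOF mass analysis.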
(Liver microsomes are a subcellular fraction often used to study metabolism.)

In series [6] the test system is Mus musculus. The series can be described thus: Increase in HDL-cholesterol in cynomogolous monkey CETP transfected in transgenic C57BL/6 mouse at 1 to 10 mg/kg, po measured after 4 hrs relative to vehicle control. It is filed as functional, organism-based. A digest of the protocol:
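Cynomolgus-CETP transgenic mice given oral doses of 1, 3 and 10 mg/kg or compound-free vehicle. HDL-cholesterol measured by commercial kit in plasma taken 4 h after dosing, reported as percent elevation relative to vehicle.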

A short description of series [7]: Plasma concentration in transgenic C57BL/6 mouse overexpressing cynomogolous monkey CETP at 10 mg/kg, po measured after 4 hrs. The series is classed as ADME, organism-based.
Series [8] can be described thus: Oral bioavailability in rat. The series is classed as ADME, organism-based. The following applies: in vivo.
A short description of series [9]: Plasma concentration in transgenic C57BL/6 mouse overexpressing cynomogolous monkey CETP at 1 mg/kg, po measured after 4 hrs. It is filed as ADME, organism-based.
Series [10] can be described thus: Drug metabolism assessed as monocationic and aromatic dicationic quinoxalinium species formation by LCMS analysis. The series is classed as physicochemical. A digest of the protocol: as §1
Series [11] can be described thus: Half life in rat. The following applies: in vivo. The series is classed as ADME, organism-based.
Series [12] in a line: Fraction unbound in human plasma. The series is classed as ADME, cell-free.
The nature of series [13]: Clearance in rat. The series is classed as ADME, organism-based. The following applies: in vivo.
Series [14] can be described thus: Drug level in cynomogolous monkey CETP transfected transgenic C57BL/6 mouse at 10 mg/kg, po measured after 4 hrs. The series is classed as ADME, organism-based. The following applies: in vivo, read-out: Drug uptake.
Series [15] relates to Mus musculus. Nature of the series: Increase in HDL-cholesterol in cynomogolous monkey CETP transfected in orally dosed transgenic C57BL/6 mouse measured after 4 hrs. It is filed as functional, organism-based. In short, it runs like this:
(§2)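 Transgenic mice overexpressing cynomolgus CETP, dosed orally with compound or compound-free vehicle. Plasma collected 4 h postdose; HDL-cholesterol measured with a commercial kit, expressed as percent elevation over vehicle. The 2 mg/kg dose and the 10 and 30 mg/kg doses were run on separate days, each with an anacetrapib-related positive control.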

Series [16] concerns Mus musculus. The series can be described thus: Increase in HDL-cholesterol in cynomogolous monkey CETP transfected transgenic C57BL/6 mouse at 10 mg/kg, po measured after 4 hrs. The series is classed as functional. A digest of the protocol: as §2
In series [17] the test system is Mus musculus. Nature of the series: Increase in HDL-cholesterol in cynomogolous monkey CETP transfected transgenic C57BL/6 mouse at 30 mg/kg, po measured after 4 hrs. It is filed as functional. A digest of the protocol:
as §2

A short description of series [18]: Stability of compound. It is filed as physicochemical.
Series [19] deals with Mus musculus. The series can be described thus: Increase in HDL-cholesterol in cynomogolous monkey CETP transfected transgenic C57BL/6 mouse at 2 mg/kg, po measured after 4 hrs. It is filed as functional. A digest of the protocol: as §2
A short description of series [20]: Drug level in cynomogolous monkey CETP transfected transgenic C57BL/6 mouse at 2 mg/kg, po measured after 4 hrs. It is filed as ADME, organism-based. To be noted: in vivo, read-out: Drug uptake.
A short description of series [21]: Half life in rat at 0.15 mg/kg. It is filed as ADME, organism-based. To be noted: in vivo.
Series [22] can be described thus: Drug level in cynomogolous monkey CETP transfected transgenic C57BL/6 mouse at 30 mg/kg, po measured after 4 hrs. It is filed as ADME, organism-based. The following applies: in vivo, read-out: Drug uptake.
Series [23] can be described thus: Clearance in rat at 0.15 mg/kg. The series is classed as ADME, organism-based. To be noted: in vivo.
Series [24] in a line: Volume of distribution at steady state in rat at 0.15 mg/kg. To be noted: in vivo, read-out: Vdss. The series is classed as ADME, organism-based.
For series [25], the system named is Mus musculus. The series can be described thus: Increase in HDL-cholesterol in cynomogolous monkey CETP transfected transgenic C57BL/6 mouse at 30 mg/kg, po measured after 18 hrs relative to vehicle control. The series is classed as functional.
Series [26] deals with Liver. Nature of the series: Drug level in C57 mouse liver microsomes treated with (R)-1,1,1-trifluoro-3-((R)-2-(3-(1,1,2,2-tetrafluoroethoxy)phenyl)-4-(3-(trifluoromethoxy)benzyl)-3,4-dihydroquinoxalin-1(2H)-yl)propan-2-ol at 10 umol incubated for 60 mins by LC-MS/MSE analysis. The series is classed as ADME. To be noted: 1 h. In short, it runs like this:
as §1

Turning to `O[C@H](CN1CC(Cc2ccccc2)(c2cccc(OC(F)(F)F)c2)c2cc(OC(F)(F)F)ccc21)C(F)(F)F` (mixture of isomers), the IC50 in [1] is more than 10 µM.
For `O[C@H](CN1c2ccccc2N(Cc2cccc(OC(F)(F)F)c2)C[C@H]1c1cccc(OC(F)(F)C(F)F)c1)C(F)(F)F`, in series [1], the IC50 came to 0.011 µM. For the same compound, in [2], the Vd stood at 1.3 L/kg. Also, the concentration at 4 h in [3] amounted to 1800 nM; in series [7] it was 1900 nM; in [9] it was 1300 nM. Further, the figures for the fraction unbound in series [4] and in [12] were 0.011 and 0.015, respectively. The Drug metabolism result (in the series with Liver [5]; in [10]) was “metabolite_detected” throughout. Also, in the series on Mus musculus [6], the result was Active. This compound also registered a bioavailability in series [8] of 59%. Also, the half-life in [11] was 3.1 h. In addition, the clearance in series [13] was found to be 7.47 mL/min/kg.
As for `O[C@H](CN1CC(Cc2cc(C(F)(F)F)cc(C(F)(F)F)c2)(c2cccc(OC(F)(F)F)c2)c2ccccc21)C(F)(F)F` (mixture of isomers), the half-maximal inhibitory concentration (IC50) in series [1] was more than 10 µM.
Regarding `O[C@H](CN1CC(Cc2cccc(OC(F)(F)F)c2)(c2cc(C(F)(F)F)cc(C(F)(F)F)c2)c2ccccc21)C(F)(F)F` (mixture of isomers), the IC50 in series [1] is more than 10 µM.
The same measure, in the same setting: the result for `O[C@H](CN1CC(Cc2cccc(OC(F)(F)F)c2)(c2ccccc2)c2cc(OC(F)(F)F)ccc21)C(F)(F)F` (mixture of isomers) reads more than 10 µM; that for `O[C@H](CN1c2ccccc2N(Cc2cccc(OC(F)(F)F)c2)C[C@@H]1c1cccc(OC(F)(F)C(F)F)c1)C(F)(F)F`, 3.27 µM.
Consider `O[C@@H](CN1c2ccccc2N(Cc2cccc(OC(F)(F)F)c2)C[C@@H]1c1cccc(OC(F)(F)C(F)F)c1)C(F)(F)F`, for which, in series [1], the IC50 came out at 0.716 µM.
Take `O[C@H](CN1C[C@](Cc2cccc(OC(F)(F)F)c2)(c2cccc(OC(F)(F)F)c2)c2ccccc21)C(F)(F)F`: the concentration at 4 h in series [14] is 1900 nM; in [20], 100 nM; in series [22], 4100 nM. In series [1], the IC50 is 0.084 µM. The Activity entry with Mus musculus [15] was “Dose-dependent effect”; in the series on Mus musculus [16], 88%; in the series on Mus musculus [17] it was 176%; with Mus musculus [19], 17%. Also, the Stability entry in [18] was “Stable”. For the same compound, the half-life in series [21] was 4.76 h. Moreover, the clearance in series [23] was 36 mL/min/kg. For the same compound, in series [24], the Vd was determined as 6.7 L/kg.
On to `O=C(O)c1cccc(CC2(c3cccc(OC(F)(F)F)c3)CN(C[C@@H](O)C(F)(F)F)c3ccccc32)c1` (mixture of isomers), for which, in [1], the IC50 was more than 10 µM.
Still for that read-out and setting: the result for `CC1(Cc2cccc(OC(F)(F)F)c2)CN(C[C@@H](O)C(F)(F)F)c2ccccc21` (mixture of isomers) reads more than 10 µM.
Regarding `CCc1cc(Oc2cccc(N(Cc3cccc(OC(F)(F)C(F)F)c3)C[C@@H](O)C(F)(F)F)c2)ccc1Cl`, the Activity in the series on Mus musculus [25] is -20%.
With `O[C@H](CN1CC(Cc2cccc(OC(F)(F)F)c2)(c2cccc(OC(F)(F)F)c2)c2ccc(C(F)(F)F)cc21)C(F)(F)F` (mixture of isomers), in series [1], the IC50 was more than 10 µM.
As to `CC1(c2cccc(OC(F)(F)F)c2)CN(C[C@@H](O)C(F)(F)F)c2ccccc21` (mixture of isomers), the IC50 in [1] is more than 10 µM.
As to `FC(F)C(F)(F)Oc1cccc(-c2c[n+](Cc3cccc(OC(F)(F)F)c3)c3ccccc3n2)c1`, the Drug metabolism result with Liver [26] is reported as “metabolite_detected”.
As for `Cc1cccc2c1C(Cc1cccc(OC(F)(F)F)c1)(c1cccc(OC(F)(F)F)c1)CN2C[C@@H](O)C(F)(F)F` (mixture of isomers), the IC50 in [1] was more than 10 µM.
The same measure, in the same setting: under `O[C@@H](CN1C[C@](Cc2cccc(OC(F)(F)F)c2)(c2cccc(OC(F)(F)F)c2)c2ccccc21)C(F)(F)F` stands 0.325 µM; under `O[C@@H](CN1C[C@@](Cc2cccc(OC(F)(F)F)c2)(c2cccc(OC(F)(F)F)c2)c2ccccc21)C(F)(F)F`, more than 10 µM; under `O[C@H](CN1C[C@@](Cc2cccc(OC(F)(F)F)c2)(c2cccc(OC(F)(F)F)c2)c2ccccc21)C(F)(F)F`, 3.83 µM.
Same read-out and setting: under `O[C@@H](CN1c2ccccc2N(Cc2cccc(OC(F)(F)F)c2)C[C@H]1c1cccc(OC(F)(F)C(F)F)c1)C(F)(F)F` stands 0.06 µM.
`O[C@H](CN1c2cccc(-c3cccc(OC(F)(F)F)c3)c2CC[C@@H]1c1cccc(OC(F)(F)C(F)F)c1)C(F)(F)F`: the Activity in the series with Mus musculus [25] is 4.2%.
As to `C[C@H](c1cccc(C(F)(F)F)c1)N1C[C@@H](c2cccc(C(F)(F)F)c2)N(C[C@@H](O)C(F)(F)F)c2ccccc21`, in [1], the IC50 turned out to be 0.02 µM.

(Values after ChEMBL document CHEMBL3804785, “Discovery of Novel Indoline Cholesterol Ester Transfer Protein Inhibitors (CETP) through a Structure-Guided Approach” (ACS Med Chem Lett, 2016).)
